# How the values were obtained:
# [1] = test system: Human immunodeficiency virus 1; assay: Antiviral activity against HIV1 infected in MAGI cells by beta-galactosidase reporter gene assay; type: functional, organism-based; settings: Human immunodeficiency virus 1, MAGI
# How it was run: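 HIV-1 infection of MAGI cells, with raltegravir as the MOI-sensitive positive control validating each run. EC50 and EC90 were determined.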
# [2] = Metabolic stability in human liver microsomes assessed as compound remaining at 200 uM incubated for 3 mins prior to NADPH-addition measured after 3 hrs by RP-HPLC analysis; type: ADME, Microsome; settings: read-out: Stability
# How it was run: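 Pooled human liver microsomes were preincubated with test compound, and the reaction was started with NADPH at 37 °C. Samples were taken at several times up to 3 h and quenched with cold acetonitrile. Precipitated protein was removed by centrifugation, then HPLC with UV detection measured parent remaining, from which the in vitro half-life was derived.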
# Cytochrome P450 2C8 [3] = biological target: T1, Cytochrome P450 2C8 (Homo sapiens, UniProt P10632); assay: Inhibition of CYP2C8 in human liver microsomes using amodiaquine as substrate incubated for 3 mins prior to NAPDH-addition measured after 30 mins by RP-HPLC analysis; type: ADME, Microsome
# T1 sequence (P10632 whole entry): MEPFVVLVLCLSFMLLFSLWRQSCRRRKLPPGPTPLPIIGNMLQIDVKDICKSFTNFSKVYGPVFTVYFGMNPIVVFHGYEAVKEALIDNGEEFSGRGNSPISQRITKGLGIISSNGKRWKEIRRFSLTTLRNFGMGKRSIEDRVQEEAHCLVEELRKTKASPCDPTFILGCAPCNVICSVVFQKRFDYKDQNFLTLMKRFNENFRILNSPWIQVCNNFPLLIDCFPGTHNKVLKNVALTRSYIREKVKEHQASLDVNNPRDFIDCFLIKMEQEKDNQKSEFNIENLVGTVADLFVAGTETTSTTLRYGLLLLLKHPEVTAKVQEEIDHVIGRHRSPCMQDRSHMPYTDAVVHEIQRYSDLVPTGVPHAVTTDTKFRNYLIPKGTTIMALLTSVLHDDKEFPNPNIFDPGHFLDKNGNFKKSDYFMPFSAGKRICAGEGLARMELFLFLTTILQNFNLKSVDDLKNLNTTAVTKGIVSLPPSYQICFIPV
# How it was run: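 CYP2C8 was assayed in pooled human liver microsomes at 0.4 mg/mL protein with amodiaquine as substrate (5 mM stock; 200 μM listed). Incubation was 30 min with varying inhibitor concentrations, and IC50 was obtained by kinetic analysis.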
# Cytochrome P450 2C8 [4] = biological target: T1, Cytochrome P450 2C8; assay: Activation of CYP2C8 in human liver microsomes incubated for 3 mins prior to NAPDH-addition measured after 30 mins by RP-HPLC analysis; type: ADME, Microsome; settings: 0.5 h
# [5] = biological target: T2, UDP-glucuronosyltransferase 1A9 (Homo sapiens, UniProt O60656); assay: Activity at UGT1A9 in human liver microsomes at 50 uM incubated for 3 mins prior to NADPH-addition measured up to 120 mins by HPLC/UV analysis; type: ADME, Microsome
# T2 sequence (O60656 whole entry): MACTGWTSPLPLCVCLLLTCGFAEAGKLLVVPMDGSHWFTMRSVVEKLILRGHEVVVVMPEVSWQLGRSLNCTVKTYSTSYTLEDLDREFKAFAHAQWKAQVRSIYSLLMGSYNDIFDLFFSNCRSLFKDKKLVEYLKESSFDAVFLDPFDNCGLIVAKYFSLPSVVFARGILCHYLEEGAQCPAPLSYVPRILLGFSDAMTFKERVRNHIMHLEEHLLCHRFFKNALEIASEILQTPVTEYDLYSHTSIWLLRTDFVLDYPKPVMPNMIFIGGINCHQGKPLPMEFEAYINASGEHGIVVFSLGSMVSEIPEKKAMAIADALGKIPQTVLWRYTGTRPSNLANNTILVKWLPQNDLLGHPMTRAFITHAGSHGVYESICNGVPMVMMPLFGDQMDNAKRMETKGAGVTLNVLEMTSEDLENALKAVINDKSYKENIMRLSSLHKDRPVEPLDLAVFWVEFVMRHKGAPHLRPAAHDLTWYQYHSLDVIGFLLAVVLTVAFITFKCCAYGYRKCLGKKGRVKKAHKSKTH
# [6] = biological target: T3, UDP-glucuronosyltransferase 2B7 (Homo sapiens, UniProt P16662); assay: Activity at UGT2B7 in human liver microsomes at 50 uM incubated for 3 mins prior to NADPH-addition measured up to 120 mins by HPLC/UV analysis; type: ADME, Microsome
# T3 sequence (P16662 whole entry): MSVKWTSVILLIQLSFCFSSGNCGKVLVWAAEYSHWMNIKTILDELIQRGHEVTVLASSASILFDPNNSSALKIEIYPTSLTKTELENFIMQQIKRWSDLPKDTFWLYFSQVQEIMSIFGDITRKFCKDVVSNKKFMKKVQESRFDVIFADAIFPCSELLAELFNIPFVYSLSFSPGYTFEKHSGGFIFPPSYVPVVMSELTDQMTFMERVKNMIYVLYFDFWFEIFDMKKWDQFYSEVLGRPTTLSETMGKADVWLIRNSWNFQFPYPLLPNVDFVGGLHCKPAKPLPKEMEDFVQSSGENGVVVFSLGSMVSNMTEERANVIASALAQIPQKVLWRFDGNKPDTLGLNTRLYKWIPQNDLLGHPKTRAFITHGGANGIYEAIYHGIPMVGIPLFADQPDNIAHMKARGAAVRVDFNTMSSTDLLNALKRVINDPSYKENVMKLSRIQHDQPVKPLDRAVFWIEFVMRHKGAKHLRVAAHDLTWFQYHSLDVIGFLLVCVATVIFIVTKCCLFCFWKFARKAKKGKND
# Cytochrome P450 2D6 = Cytochrome P450 2D6 (Homo sapiens, UniProt P10635); assay: Activation of CYP2D6 in human liver microsomes incubated for 3 mins prior to NAPDH-addition measured after 60 mins by RP-HPLC analysis; settings: 1 h
# Sequence of Cytochrome P450 2D6 (P10635 whole entry): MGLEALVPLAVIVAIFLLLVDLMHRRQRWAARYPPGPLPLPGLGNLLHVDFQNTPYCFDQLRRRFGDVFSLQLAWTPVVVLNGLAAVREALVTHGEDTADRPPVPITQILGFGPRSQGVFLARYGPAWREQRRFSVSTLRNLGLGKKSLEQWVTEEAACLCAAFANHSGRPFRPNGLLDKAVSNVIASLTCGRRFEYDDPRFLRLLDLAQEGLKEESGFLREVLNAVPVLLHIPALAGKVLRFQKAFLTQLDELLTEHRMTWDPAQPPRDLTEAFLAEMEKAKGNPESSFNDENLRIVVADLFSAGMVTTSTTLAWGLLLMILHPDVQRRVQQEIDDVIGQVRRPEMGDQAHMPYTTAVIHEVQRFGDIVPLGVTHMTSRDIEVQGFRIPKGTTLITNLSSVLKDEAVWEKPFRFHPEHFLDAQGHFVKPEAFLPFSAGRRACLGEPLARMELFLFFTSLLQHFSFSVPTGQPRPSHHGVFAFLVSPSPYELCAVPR
smiles,measurement,setting,value
O=C(O)/C(O)=C/C(=O)c1cc(Cc2ccc(F)cc2F)cn(Cc2ccccc2F)c1=O,EC50,[1],0.5 µM
same,"remaining at 3 h, 200 µM",[2],80%
same,IC50,Cytochrome P450 2C8 [3],> 65 µM
same,Activity,Cytochrome P450 2C8 [4],Not Active
same,Activity,[5],Not Active
same,Activity,[6],Not Active
same,Activity,Cytochrome P450 2D6,Not Active
